Screens (PubChem BioAssay)
RGS4 pot: RGS4 potentiation or activation | HEK293 M3R/inducible RGS4, carbachol calcium flux Fluo4; active compounds read low | B-score at 10 µM | 310,000 tested, 0.92% active;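 active = B-score of the integrated calcium signal more than 4 SD below the library mean, with starting fluorescence not abnormally high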;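 also: negative B-score means reduced calcium response which marks RGS4 activation or potentiation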
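Reagent: ECmax carbachol challenge; Test system: M3R-expressing HEK293 line, RGS4 induced by doxycycline; Schedule: overnight RGS4 induction, 30 min dye load 37 °C, 20 min compound RT; Detection: calcium dye Fluo4 fluorescence; Read-out: Agonist-evoked peak-minus-minimum fluorescence over baseline, integrated ratio, B score.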
RGS4 inh: human RGS4 inhibition | P49798 | HEK293 M3R/RGS4 inducible, Fluo-4 calcium flux; active compounds read high; triggered by carbachol at its EC20 | B-score at 10 µM | 310,000 tested, 0.45% active;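 active = B-score, a plate-corrected calcium signal, over three deviations above library mean, with baseline fluorescence within five deviations of library mean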;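 also: RGS4 expression induced by doxycycline in cells with stable M3 receptor; B-score is computed from the integrated fluorescence ratio over baseline after carbachol; higher B-score means a larger calcium signal and so more RGS4 inhibition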
Target sequence (P49798 whole entry, looked up): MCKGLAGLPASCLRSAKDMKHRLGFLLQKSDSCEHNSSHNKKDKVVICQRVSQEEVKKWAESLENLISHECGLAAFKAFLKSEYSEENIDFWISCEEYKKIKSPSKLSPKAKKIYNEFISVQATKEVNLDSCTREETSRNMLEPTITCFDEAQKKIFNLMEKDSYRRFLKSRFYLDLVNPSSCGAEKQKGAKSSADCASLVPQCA
MrgX1 ag: agonists of human MrgX1 receptor; Q96LB2; MrgX1-HEK293 cells, Fluo-4 calcium fluorescence, agonist mode; active compounds read high; B-score at 10 µM; 310,000 tested, 0.44% active;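 active = calcium response B-score plate-corrected fluorescence ratio at least 3 library SD, with starting fluorescence B-score inside 5 SD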
Target sequence (Q96LB2 whole entry, looked up): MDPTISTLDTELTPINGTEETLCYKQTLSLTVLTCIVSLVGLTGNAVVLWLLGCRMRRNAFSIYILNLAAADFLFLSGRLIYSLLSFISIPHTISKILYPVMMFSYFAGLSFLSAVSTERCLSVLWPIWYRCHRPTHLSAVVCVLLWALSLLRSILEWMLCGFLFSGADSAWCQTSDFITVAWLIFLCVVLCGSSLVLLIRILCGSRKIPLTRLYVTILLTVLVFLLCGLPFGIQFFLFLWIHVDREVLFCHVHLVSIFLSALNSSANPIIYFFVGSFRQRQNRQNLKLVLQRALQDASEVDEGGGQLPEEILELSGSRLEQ
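Assay system: MrgX1-expressing HEK293 cells / Amount: fifteen thousand cells per well / Doses: test compound in the initial addition of three / Timing: cells plated overnight, dye loaded 0.5 h 37 °C, 0.5 h room temperature / Technique: kinetic calcium dye fluorescence, Fluo-4 NW / Control set: positive and negative controls per plate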
MrgX1 allo act: human MrgX1 positive allosteric modulation, primary screen | Q96LB2 | MrgX1-HEK293, Fluo-4 calcium flux, FDSS; active compounds read high | B-score at 10 µM | 310,000 tested, 0.63% active;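 active = plate-corrected calcium response at least 3 library SD above typical, normal starting fluorescence, not activating the receptor alone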;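 also: compound read alongside a low EC10 to EC30 dose of BAM8-22 agonist; peak minus trough fluorescence over baseline measured at the second addition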
MrgX1 antag: antagonists of human MrgX1 receptor; 310,000 tested, 1.3% active; MRGX1-HEK293 calcium flux, Fluo-4, BAM8-22 antagonism; active compounds read low; B-score at 10 µM; Q96LB2;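 active = calcium-response B-score plate-corrected more than 3 library SD below zero, starting fluorescence within 5 deviations, no agonist response on first addition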;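 also: peak minus trough fluorescence over baseline after final BAM8-22 challenge near maximal dose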
MrgX1 ag reconf: reconfirmed activator of human MrgX1 receptor signaling; shares compounds with MrgX1 ag; 600 tested, 78% active; MrgX1-HEK293, Fluo-4 calcium fluorescence, FDSS; activation, % at 10 µM;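 active = calcium signal rise, corrected for plate position, at least 3 library SD high, with starting brightness within 5 such deviations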
HEK293 Ca flux: MrgX1 antagonist counter-screen hit in parental HEK293 cells; shares compounds with MrgX1 antag; Fluo-4 calcium fluorescence, FDSS; fluorescence ratio F(max-min)/F0 at 10 µM; 4,000 tested, 2% active;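 active = duplicate-averaged calcium fluorescence ratio at least three times the standard deviation of buffer wells, a nonspecific response in parental cells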
HEK293 Ca counter: activity in parental HEK293 cells without MrgX1 | parental HEK293 calcium flux, Fluo-4 fluorescence ratio; active compounds read high | fluorescence ratio F(max-min)/F0 at 10 µM | 4,000 tested, 0.4% active | shares compounds with MrgX1 antag;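 active = calcium fluorescence ratio, averaged over duplicates, at least 3 SD of the buffer-well ratio, meaning a nonspecific response in receptor-free cells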;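 also: untransfected parental HEK293 lacking MrgX1 used as counterscreen for MrgX1 allosteric activators; fluorescence change taken during the second addition on a kinetic imager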
HEK293 Ca cntr2: counter-screen for MrgX1 activators: effect in parental HEK293 cells | 4,000 tested, 8.7% active | Fluo-4 calcium fluorescence (FDSS); active compounds read high | fluorescence ratio F(max-min)/F0 at 10 µM | shares compounds with MrgX1 antag | AID 624115;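 active = calcium fluorescence ratio at least three times the spread of buffer wells, meaning a non-specific response in parental cells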
* hit, by the source's call; i = inactive; / = no result given. This is a sample that favours compounds with a hit; in the whole collection about 3.5% have one here.

SMILES | RGS4 pot | RGS4 inh | MrgX1 ag | MrgX1 allo act | MrgX1 antag | MrgX1 ag reconf | HEK293 Ca flux | HEK293 Ca counter | HEK293 Ca cntr2
CCCN1CCN(c2nc(-c3cccs3)nc3ccccc23)CC1 | i | i | i | i | i | / | / | / | /
COc1ccc(N=Cc2sc(O)c3ccccc23)cc1 | i | i | 44.4* | i | i | i | 0.575* | i | 121*
CCOC(=O)c1c(CC(C)C)csc1NC(=O)c1ccccc1C(=O)O | i | i | 36.6* | i | i | 219.9%* | i | i | i
CC(C)NC[C@H](O)c1ccc(O)c(O)c1 | / | / | 32* | i | i | 123.6%* | i | i | i
Cc1sc2ncnc(NCC(O)c3ccccc3)c2c1C (stereo unspecified) | i | i | i | i | i | / | / | / | /
CCOC(=O)c1sc2c(c1C)c(=O)n(CCO)c(=O)n2Cc1ccccc1 | i | i | i | i | i | / | / | / | /
CC12CCC(C(=O)Nc3ccccc3)(C/C1=N\O)C2(C)C (stereo unspecified) | i | i | i | i | i | / | / | / | /
Cc1cc(C)nc(/N=C(\N)Nc2ccc(SC(F)F)cc2)n1 | i | i | 57* | i | i | 443.8%* | i | i | 97.7*
Cc1ccc2nc(/C(C#N)=C\c3ccc(N4CCOCC4)o3)[nH]c2c1 | i | i | 68.4* | i | i | i | 0.334* | i | i
CC12CCC(C/C1=N/NC(=O)COc1ccccc1Cl)C2(C)C (stereo unspecified) | i | i | i | i | i | / | / | / | /
COc1ccc(-c2csc(NC(=O)CSCc3c(C)noc3C)n2)cc1OC | i | i | 44.2* | i | i | i | i | i | i
O=c1c2ccccc2sn1-c1ccccc1 | i | i | 41* | i | i | 229.0%* | i | i | 49.1*
CN(C)S(=O)(=O)c1cccc(-n2sc3ccccc3c2=O)c1 | / | / | 36.7* | i | i | 225.1%* | i | i | 49.7*
Nc1ccc2c(c1)CC(=O)c1ccccc1S2 | i | i | 42.1* | i | i | 102.3%* | i | i | i
CCOC(=O)c1ccccc1-c1cn2cc(Cl)ccc2n1 | i | i | 29.9* | i | i | 152.1%* | i | i | i
CCOCC(=O)Nc1ccc(S(=O)(=O)Nc2nccs2)cc1 | i | i | i | i | i | / | / | / | /
c1ccc2c(c1)NC1(CCCC1)n1c-2nc2ccccc21 | i | i | 29.1* | i | i | 144.3%* | i | i | i
COc1ccccc1CNS(=O)(=O)c1ccc2c(c1)CCCN2C(C)=O | i | i | i | i | i | / | / | / | /
CC1CN(C(=O)c2ccc(NS(=O)(=O)c3ccc(C(C)(C)C)cc3)cc2)CC(C)O1 (stereo unspecified) | i | i | / | / | / | / | / | / | /
O=C1CCCCCN1Sc1ccccc1 | i | i | 30.4* | i | i | 122.8%* | i | i | i
Cc1ccc(-c2csc(N=C(N)N)n2)c(C)c1 | i | i | 76.2* | i | i | 104.5%* | i | i | i
COc1ccc(-c2csc(NC(=O)CN3C(=O)C4CCCCC4C3=O)n2)cc1OC (stereo unspecified) | i | i | 29.7* | i | i | i | i | i | i
COc1ccccc1NC(=O)c1cc2ccccc2nc1C | i | i | i | i | i | / | / | / | /
CC(=O)c1sc(NC(=O)Cc2c(F)cccc2Cl)nc1C | i | i | i | i | i | / | / | / | /
NC(=Nc1ccc(Cl)cc1)c1ccccc1 | i | i | 89.9* | i | i | 279.9%* | i | i | 54.7*
SMILES | RGS4 pot | RGS4 inh | MrgX1 ag | MrgX1 allo act | MrgX1 antag | MrgX1 ag reconf | HEK293 Ca flux | HEK293 Ca counter | HEK293 Ca cntr2
CCOC(=O)c1ccc(COC(=O)c2ccc3c(c2)-c2ccccc2C3=O)cc1 | i | i | i | i | i | / | / | / | /
CN1CCc2c(sc3c2C(=O)NC(c2cccs2)N3)C1 (stereo unspecified) | i | i | 40.2* | i | i | i | i | i | i
CCC(C)[C@H]1CNCCN1CCc1cc(C(F)(F)F)cc(C(F)(F)F)c1 (stereo partly specified) | i | i | i | i | i | / | / | / | /
CC(CNC(=O)c1ccccc1Cl)NC(=O)c1ccccc1Cl (stereo unspecified) | i | i | i | i | i | / | / | / | /
Cc1cc(/C=C2\NC(=S)N(C)C2=O)ccc1N1CCCC1 | i | i | 90.7* | i | i | i | 0.295* | i | 203*
O=C(CCN1CCN2CCCC2C1)N1c2ccccc2Sc2ccc(Cl)cc21 (stereo unspecified) | i | i | i | i | i | / | / | / | /
CCCCNC(=O)O[C@@H]1C[C@H]2CCC(=O)N3CC[C@@H](C1)[C@@H]23 | i | i | i | i | i | / | / | / | /
CCOC(=O)c1c(CC(C)C)csc1NC(C)=O | i | i | i | i | i | / | / | / | /
CCN1C(=O)/C(=C/c2ccc(N3CCCC3)cc2)NC1=S | i | i | 70.2* | i | i | i | 0.02* | i | 251*
COc1ccc(S(=O)(=O)Nc2ccccc2OC)cc1NC(=O)c1cc2ccccc2oc1=O | i | i | i | i | i | / | / | / | /
CC(=O)[C@@]1(O)CC[C@H]2[C@@H]3CCC4=CC(=O)CC[C@]4(C)[C@H]3[C@@H](O)C[C@@]21C | i | i | 48* | i | i | i | i | i | i
C=CCNC(=S)NNC(=O)c1ccc(OCCC)cc1 | i | i | i | i | i | / | / | / | /
CC(C)N1CCN(Cc2ccc(-c3ccccc3)cc2)CC1CCO (stereo unspecified) | i | i | i | i | i | / | / | / | /
